Measured values from ChEMBL document CHEMBL1148531, “The discovery of new 11beta-hydroxysteroid dehydrogenase type 1 inhibitors by common feature pharmacophore modeling and virtual screening” (J Med Chem, 2006).
Calls of active or inactive are those of the source. No cut-off for these calls is given here.

Experiments:
[1] = biological target: T1, 17-beta-hydroxysteroid dehydrogenase type 1 (Homo sapiens, UniProt P14061); experiment: Inhibition of human recombinant 17betaHSD1 expressed in HEK293 cells; assay type: cell-based
T1 sequence (P14061 whole entry): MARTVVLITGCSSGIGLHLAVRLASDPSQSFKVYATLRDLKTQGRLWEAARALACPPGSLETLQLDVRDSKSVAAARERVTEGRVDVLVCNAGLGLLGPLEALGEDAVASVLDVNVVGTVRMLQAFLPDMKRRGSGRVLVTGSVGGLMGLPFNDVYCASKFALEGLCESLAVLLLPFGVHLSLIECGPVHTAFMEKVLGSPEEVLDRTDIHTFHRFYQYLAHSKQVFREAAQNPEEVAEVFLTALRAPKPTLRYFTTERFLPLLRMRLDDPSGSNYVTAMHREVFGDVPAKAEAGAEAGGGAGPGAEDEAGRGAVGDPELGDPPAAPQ
Outline: (§1)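 Lysates of HEK-293 cells expressing human recombinant enzyme; inhibitor 50 nM–30 µM final, DMSO ≤0.1%. 11β-HSD1: 200 nM [1,2,6,7-3H]cortisone, 500 µM NADPH. 17β-HSD1: 200 nM radiolabeled estrone, 500 µM NADPH. 17β-HSD2: 200 nM radiolabeled estradiol, 500 µM NADP+. IC50 by nonlinear regression, first-order kinetics; mean ± SD, at least four experiments.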

[2] = biological target: T2, 11-beta-hydroxysteroid dehydrogenase 1 (Homo sapiens, UniProt P28845); experiment: Inhibition of human recombinant 11-beta-HSD1 expressed in HEK293 cells at 10 uM; assay type: cell-based; parameters: scale not given: the % may be the effect or the level left
Outline: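 Lysates of HEK-293 cells expressing human 11β-HSD1; conversion of 200 nM tritiated cortisone with 500 µM NADPH, test compound at 10 µM; percent inhibition reported.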
Target sequence in this assay (P28845 whole entry, looked up): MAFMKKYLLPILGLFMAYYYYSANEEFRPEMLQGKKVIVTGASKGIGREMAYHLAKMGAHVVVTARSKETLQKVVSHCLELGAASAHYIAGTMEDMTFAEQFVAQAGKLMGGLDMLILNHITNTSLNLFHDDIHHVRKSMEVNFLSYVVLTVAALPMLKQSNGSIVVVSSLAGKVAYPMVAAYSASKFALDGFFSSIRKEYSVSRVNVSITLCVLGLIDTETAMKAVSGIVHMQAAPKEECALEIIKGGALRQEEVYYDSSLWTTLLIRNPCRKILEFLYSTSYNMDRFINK

HEK293 = experiment: Cytotoxicity against HEK293 cells upto 40 uM by MTT assay; assay type: functional, cell-based; conditions: Homo sapiens
Outline: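 HEK-293 cells on poly-D-lysine-coated wells exposed 4 h at 37 °C to 40 µM compound, then fresh medium with 0.5 mg/mL MTT; formazan dissolved in DMSO, absorbance A570 − A690. Controls: chloroform 1% v/v and NaOH 50 mM.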

[3] = biological target: T3, 17-beta-hydroxysteroid dehydrogenase type 2 (Homo sapiens, UniProt P37059); experiment: Inhibition of human recombinant 17-beta-HSD2 expressed in HEK293 cells; assay type: cell-based; outline: as §1
T3 sequence (P37059 whole entry): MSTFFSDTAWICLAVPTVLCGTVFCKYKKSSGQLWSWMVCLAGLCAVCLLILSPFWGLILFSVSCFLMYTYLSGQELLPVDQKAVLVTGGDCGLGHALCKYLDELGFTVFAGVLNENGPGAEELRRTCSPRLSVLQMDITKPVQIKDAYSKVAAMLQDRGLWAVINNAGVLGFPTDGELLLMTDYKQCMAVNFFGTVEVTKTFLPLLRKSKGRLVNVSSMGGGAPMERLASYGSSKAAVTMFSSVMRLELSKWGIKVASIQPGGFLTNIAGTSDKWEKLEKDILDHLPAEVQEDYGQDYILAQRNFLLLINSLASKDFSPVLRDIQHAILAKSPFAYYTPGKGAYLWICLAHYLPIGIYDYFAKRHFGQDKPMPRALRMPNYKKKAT

Glucocorticoid receptor = biological target: T4, Glucocorticoid receptor (Homo sapiens, UniProt P04150); experiment: Inhibition of GR-mediated transactivation of galactosidase reporter gene in HEK293 cells in absence of 11betaHSD1; assay type: functional, cell-based
T4 sequence (P04150 whole entry): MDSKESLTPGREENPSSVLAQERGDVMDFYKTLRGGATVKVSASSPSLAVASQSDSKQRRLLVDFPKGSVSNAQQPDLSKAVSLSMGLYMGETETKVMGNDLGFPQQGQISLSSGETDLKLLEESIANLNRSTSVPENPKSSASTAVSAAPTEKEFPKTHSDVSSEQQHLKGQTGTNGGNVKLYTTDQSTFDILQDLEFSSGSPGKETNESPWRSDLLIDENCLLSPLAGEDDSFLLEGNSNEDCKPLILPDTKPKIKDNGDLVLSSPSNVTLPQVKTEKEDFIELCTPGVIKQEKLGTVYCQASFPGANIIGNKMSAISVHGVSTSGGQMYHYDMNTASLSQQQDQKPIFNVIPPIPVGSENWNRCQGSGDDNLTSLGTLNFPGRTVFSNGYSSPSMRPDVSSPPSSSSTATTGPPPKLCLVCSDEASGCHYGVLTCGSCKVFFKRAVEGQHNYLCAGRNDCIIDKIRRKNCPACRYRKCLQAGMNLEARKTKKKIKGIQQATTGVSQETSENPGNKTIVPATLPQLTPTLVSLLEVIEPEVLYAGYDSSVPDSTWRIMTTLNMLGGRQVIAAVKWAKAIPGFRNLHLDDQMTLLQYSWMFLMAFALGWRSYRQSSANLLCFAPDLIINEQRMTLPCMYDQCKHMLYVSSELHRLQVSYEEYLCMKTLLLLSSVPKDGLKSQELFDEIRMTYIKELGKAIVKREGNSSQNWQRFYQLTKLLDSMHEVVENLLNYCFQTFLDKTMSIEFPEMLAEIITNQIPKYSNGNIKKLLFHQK
Outline: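 HEK-293 cells transfected with pMMTV-LacZ, pCMV-LUC and GR plus empty pcDNA3 (no 11β-HSD1/H6PDH). After 6 h, washed into steroid-free medium, then 24 h with 100 nM cortisol and graded inhibitor. β-Galactosidase normalized to luciferase, as % of steroid-only control. Four independent experiments, means ± SD.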

[4] = biological target: T5, Mineralocorticoid receptor (Homo sapiens, UniProt P08235); experiment: Antagonist activity against MR; assay type: functional
T5 sequence (P08235 whole entry): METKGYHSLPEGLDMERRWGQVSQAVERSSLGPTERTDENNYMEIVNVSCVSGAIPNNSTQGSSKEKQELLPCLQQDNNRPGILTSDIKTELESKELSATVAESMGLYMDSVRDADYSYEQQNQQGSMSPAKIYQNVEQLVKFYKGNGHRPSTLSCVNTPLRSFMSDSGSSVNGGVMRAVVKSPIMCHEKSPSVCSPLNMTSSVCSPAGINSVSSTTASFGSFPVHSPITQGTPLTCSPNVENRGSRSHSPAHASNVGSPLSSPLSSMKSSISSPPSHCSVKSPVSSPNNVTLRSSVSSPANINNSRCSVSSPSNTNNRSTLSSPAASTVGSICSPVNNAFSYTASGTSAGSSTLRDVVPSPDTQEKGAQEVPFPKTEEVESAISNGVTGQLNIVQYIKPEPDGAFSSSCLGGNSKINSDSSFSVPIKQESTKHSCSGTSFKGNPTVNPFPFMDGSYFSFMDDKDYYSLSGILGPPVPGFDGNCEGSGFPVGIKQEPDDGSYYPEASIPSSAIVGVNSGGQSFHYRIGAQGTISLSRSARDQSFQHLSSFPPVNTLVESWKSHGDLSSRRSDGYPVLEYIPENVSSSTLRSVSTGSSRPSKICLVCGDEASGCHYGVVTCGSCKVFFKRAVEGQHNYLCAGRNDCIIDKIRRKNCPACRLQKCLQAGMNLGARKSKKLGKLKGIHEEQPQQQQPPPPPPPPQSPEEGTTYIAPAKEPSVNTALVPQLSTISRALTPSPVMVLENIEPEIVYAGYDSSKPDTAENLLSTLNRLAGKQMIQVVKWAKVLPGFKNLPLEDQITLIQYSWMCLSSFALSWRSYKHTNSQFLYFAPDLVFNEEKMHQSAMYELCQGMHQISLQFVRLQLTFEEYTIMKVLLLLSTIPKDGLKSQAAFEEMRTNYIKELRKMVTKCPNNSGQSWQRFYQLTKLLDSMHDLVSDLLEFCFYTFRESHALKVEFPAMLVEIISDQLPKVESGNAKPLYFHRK
Outline: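 HEK-293 cells on poly-L-lysine-coated wells, transfected with pMMTV-LacZ reporter, pCMV-LUC control and MR expression vector plus empty pcDNA3. […] Four independent experiments, means ± SD.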

[5] = biological target: T6, 11-beta-hydroxysteroid dehydrogenase type 2 (Homo sapiens, UniProt P80365); experiment: Inhibition of human recombinant 11betaHSD2 transfected in intact HEK293 cells; assay type: cell-based
T6 sequence (P80365 whole entry): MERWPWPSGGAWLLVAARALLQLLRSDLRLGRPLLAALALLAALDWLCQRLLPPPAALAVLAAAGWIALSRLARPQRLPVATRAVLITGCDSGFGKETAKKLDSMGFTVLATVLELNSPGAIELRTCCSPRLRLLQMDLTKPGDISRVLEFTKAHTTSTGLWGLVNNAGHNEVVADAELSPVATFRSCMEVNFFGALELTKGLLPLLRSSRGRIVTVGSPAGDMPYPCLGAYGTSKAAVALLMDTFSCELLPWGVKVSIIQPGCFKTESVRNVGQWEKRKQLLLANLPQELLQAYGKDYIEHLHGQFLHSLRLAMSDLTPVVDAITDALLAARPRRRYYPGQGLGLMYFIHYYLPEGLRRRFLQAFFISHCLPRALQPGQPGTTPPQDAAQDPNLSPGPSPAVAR

[6] = biological target: T2, 11-beta-hydroxysteroid dehydrogenase 1; experiment: Inhibition of human recombinant 11-beta-HSD1 transfected in intact HEK293 cells; assay type: cell-based
Outline: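 HEK-293 cells cotransfected (calcium phosphate) with 11β-HSD1 and H6PDH plasmids, replated after 6 h at 30000 cells/well in steroid-free DMEM for 18 h. Inhibitor 50 nM–20 µM final with 200 nM radiolabeled cortisone, 90 min at 37 °C; stopped with excess unlabeled steroids in methanol, TLC, scintillation counting. Mean ± SD, at least four experiments.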
Target sequence in this assay (P28845 whole entry): as the sequence (P28845 whole entry, looked up) above

[7] = biological target: Mineralocorticoid receptor (Homo sapiens) (UniProt P08235); experiment: Inhibition of MR-mediated transactivation of galactosidase reporter gene in HEK293 cells
[8] = biological target: T7, 11-beta-hydroxysteroid dehydrogenase 1 (Mus musculus, UniProt P50172); experiment: Inhibition of 11-beta-HSD1-dependent cortisone conversion to cortisol in mouse intact C2C12 cells; assay type: functional, cell-based
Outline: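 Differentiation: confluent C2C12 myoblasts kept 7 days in DMEM with 2% horse serum to form myotubes. Day-7 myotubes incubated 1 h at 37 °C with 200 nM radiolabeled cortisone and varying inhibitor (formation linear over 15–60 min). Steroids extracted from medium with ethyl acetate, separated by TLC, conversion by scintillation counting.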

[9] = biological target: T7, 11-beta-hydroxysteroid dehydrogenase 1; experiment: Inhibition of 11-beta-HSD1-dependent cortisone conversion to cortisol in mouse intact 3T3 L1 cells; assay type: functional, cell-based
Outline: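 3T3-L1 preadipocytes grown to confluence, held 48 h, differentiated 48 h (0.25 mM IBMX, 0.5 µM dexamethasone, 1 µg/mL insulin), then insulin medium 72 h, then insulin-free. Adipocytes incubated 45 min at 37 °C with 200 nM radiolabeled cortisone plus inhibitor at various concentrations. Medium steroids extracted, separated by TLC, scintillation counted.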

T7 sequence (P50172 whole entry): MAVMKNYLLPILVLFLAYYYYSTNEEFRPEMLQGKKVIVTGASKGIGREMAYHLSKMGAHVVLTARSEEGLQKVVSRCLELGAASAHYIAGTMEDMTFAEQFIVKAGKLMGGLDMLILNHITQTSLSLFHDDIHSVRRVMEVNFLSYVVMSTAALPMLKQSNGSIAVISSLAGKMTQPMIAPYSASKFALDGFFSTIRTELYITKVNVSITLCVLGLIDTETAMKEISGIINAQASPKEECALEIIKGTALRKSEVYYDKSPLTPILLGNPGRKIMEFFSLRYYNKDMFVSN

| IC50 [3] [µM] | IC50 [6] [µM] | Activity [7] | IC50 [8] [µM] | IC50 [9] [µM] | Compound | IC50 [1] [µM] | Activity [2] [%] | Activity (HEK293) | IC50 (Glucocorticoid receptor) [µM] | IC50 [4] [µM] | IC50 [5] [µM] |
| --- | --- | --- | --- | --- | --- | --- | --- | --- | --- | --- | --- |
| 23.6 |  |  |  |  | C[C@H]1C[C@@]2(C)CC[C@](C)(C(=O)N[C@H](Cc3ccccc3)C(=O)O)C[C@@]2(C)C2=CC(=O)[C@@H]3[C@@]4(C)CC[C@H](O)C(C)(C)[C@@H]4CC[C@@]3(C)[C@@]21C | > 30 | > 70 | Not toxic |  |  |  |
|  |  |  |  |  | CC(=O)OC1CC[C@]2(C)C3=C(C(=O)C[C@H]2C1(C)C)[C@]1(C)CCC(C(C)CCC(=O)O)[C@@]1(C)CC3=O (some centres undefined) |  | > 70 | Not toxic | 11.8 | 21 |  |
| 10.3 | 3.84 |  |  |  | COC(=O)[C@@]1(C)CC[C@]2(C)CC[C@]3(C)C(=CC(=O)[C@@H]4[C@@]5(C)CC[C@H](Oc6ccccc6C(=O)O)C(C)(C)[C@@H]5CC[C@]43C)[C@@H]2C1 |  | > 70 | Not toxic |  |  | 48 |
|  |  | inactive |  |  | C[C@]12CCC(=O)C=C1CC[C@@H]1[C@@H]2C(=O)C[C@@]2(C)[C@H]1CC[C@]2(O)C(=O)CO |  |  |  |  |  |  |
|  | 5.21 |  | 4.17 | 3.9 | COc1ccc(CCNC(=O)C23CCC(C)(C(=O)C2=O)C3(C)C)cc1OC (centres undefined) | 20.2 | > 70 | Not toxic |  |  |  |

| Compound | IC50 [3] [µM] | IC50 [6] [µM] | Activity [7] | IC50 [8] [µM] | IC50 [9] [µM] | IC50 [1] [µM] | Activity [2] [%] | Activity (HEK293) | IC50 (Glucocorticoid receptor) [µM] | IC50 [4] [µM] | IC50 [5] [µM] |
| --- | --- | --- | --- | --- | --- | --- | --- | --- | --- | --- | --- |
| CC(=O)O[C@H]1CC[C@]2(C)[C@H]3C(=O)C=C4[C@@H]5C[C@@](C)(C(=O)O)CC[C@]5(C)CC[C@@]4(C)[C@]3(C)CC[C@H]2C1(C)C [ACETOXOLONE] | 3.78 |  |  |  |  | 18.8 | > 70 | Not toxic |  |  |  |
| CC1(C)[C@@H](N)CC[C@]2(C)[C@H]3C(=O)C=C4[C@@H]5C[C@@](C)(C(=O)O)CC[C@]5(C)CC[C@@]4(C)[C@]3(C)CC[C@@H]12 |  | 1.02 |  |  |  | > 30 | > 70 | Not toxic |  |  | 6.04 |
